Measurements published in ChEMBL document CHEMBL5230179, “Novel irreversible peptidic inhibitors of transglutaminase 2” (RSC Med Chem, 2023).
Calls of active or inactive are those of the source. The rule behind the calls is not given here.

Key:
[1] = molecular target: T1, Protein-glutamine gamma-glutamyltransferase (Homo sapiens) (UniProt P21980); experiment: Irreversible inhibition of recombinant human TG2 expressed in Escherichia coli BL21 assessed as Kinact using AL5 as substrate by continuous chromogenic assay
T1 sequence (whole entry): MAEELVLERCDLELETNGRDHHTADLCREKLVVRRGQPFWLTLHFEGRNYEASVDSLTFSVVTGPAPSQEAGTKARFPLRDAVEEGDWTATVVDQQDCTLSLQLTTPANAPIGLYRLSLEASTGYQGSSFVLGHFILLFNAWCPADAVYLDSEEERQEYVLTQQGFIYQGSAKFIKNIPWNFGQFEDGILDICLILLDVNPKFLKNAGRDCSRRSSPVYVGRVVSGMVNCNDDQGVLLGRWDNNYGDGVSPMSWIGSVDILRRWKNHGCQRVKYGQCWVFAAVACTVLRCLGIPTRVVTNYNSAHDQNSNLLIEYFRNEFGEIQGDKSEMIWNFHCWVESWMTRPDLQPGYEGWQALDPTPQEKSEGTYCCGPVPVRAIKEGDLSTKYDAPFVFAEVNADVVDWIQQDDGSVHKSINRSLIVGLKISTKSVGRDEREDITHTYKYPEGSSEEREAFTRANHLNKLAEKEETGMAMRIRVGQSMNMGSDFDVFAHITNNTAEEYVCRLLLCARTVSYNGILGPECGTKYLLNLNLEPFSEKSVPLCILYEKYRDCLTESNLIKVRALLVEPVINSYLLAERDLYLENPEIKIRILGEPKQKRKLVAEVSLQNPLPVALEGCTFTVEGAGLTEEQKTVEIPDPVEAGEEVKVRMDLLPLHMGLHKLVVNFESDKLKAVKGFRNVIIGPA
Outline: (§1)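 Human TG2 expressed and purified from E. coli BL21; AL5 (Cbz-Glu(γ-p-nitrophenyl ester)-Gly-OH) hydrolysis read at 405 nm for 20 min at 25 °C under Kitz–Wilson conditions; final 100 µM AL5, 50 mM MOPS pH 6.9, 7.5 mM CaCl2, 5 mU/mL TG2, <5% DMSO; ≥4 inhibitor levels; rate constants fitted by saturation model against [I]/α (α = 1 + [S]/KM) for kinact and KI.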

[2] = molecular target: T1, Protein-glutamine gamma-glutamyltransferase (Homo sapiens); experiment: Irreversible inhibition of recombinant human TG2 expressed in Escherichia coli BL21 assessed as ratio of Kinact/Ki using AL5 as substrate by continuous chromogenic assay; outline: as §1
[3] = molecular target: T2, Protein-glutamine gamma-glutamyltransferase (Homo sapiens, UniProt P21980); experiment: Irreversible inhibition of recombinant human TG2 expressed in Escherichia coli BL21 assessed as inhibition constant using AL5 as substrate by continuous chromogenic assay; outline: as §1
T2 sequence (P21980 whole entry): T1 sequence (whole entry)

[4] = molecular target: T1, Protein-glutamine gamma-glutamyltransferase (Homo sapiens); experiment: Irreversible inhibition of recombinant human TG2 expressed in Escherichia coli BL21 assessed as ratio of Kinact/Ki using AL5 as substrate by linear regression analysis
Outline: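 Same TG2/AL5 continuous 405 nm assay (100 µM AL5, 5 mU/mL TG2, 50 mM MOPS, 7.5 mM CaCl2, 25 °C, 20 min); where saturation was not reached, rate constants of the lowest 3 inhibitor concentrations fitted by linear regression, slope taken as kinact/KI.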

[5] = test system: SCC-13; experiment: Inhibition of cell invasion in human SCC-13 cells at 10 to 50 uM measured over 20 hrs by DAPI staining based fluorescence microscopic analysis; format: functional; conditions: dose 10-50 µM
Outline: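 Matrigel-coated inserts (8-µm pores); 20,000 SCC-13 cells seeded in upper chamber in growth medium with 1% FCS, lower chamber 10% FCS; invasion followed over 0–20 h; membrane fixed in 4% paraformaldehyde, nuclei DAPI-stained, cells on lower surface counted by fluorescence microscopy.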

[6] = Apparent permeability from basolateral to apical side in MDCK-MDR1 cells; format: ADME, cell-based, Canis lupus familiaris; conditions: dog
[7] = test system: SCC-13; experiment: Antiproliferative activity against human SCC-13 cells assessed as dose-dependent inhibition at 25 to 100 uM incubated for 48 hrs by Coulter cell counter analysis; format: functional, cell-based; conditions: dose 25-100 µM
[8] = test system: MDR1; experiment: Efflux ratio of apparent permeability in MDCK-MDR1 cells; format: ADME, cell-based, Canis lupus familiaris; conditions: dog
[9] = Apparent permeability from apical to basolateral side in MDCK-MDR1 cells; format: ADME, cell-based, Canis lupus familiaris; conditions: dog
[10] = Lipophilicity, logP of the compound; format: physicochemical; conditions: octanol/water

| Compound | Kinact [1] [min⁻¹] | Ratio [2] | Ki [3] [µM] | further results |
| --- | --- | --- | --- | --- |
| C=CC(=O)NCCCC[C@H](NC(=O)OCc1ccccc1)C(=O)N1CCN(C(=O)[C@@H](CC(C)C)NC(=O)c2cccc3ccccc23)CC1 | 1.4 | 330 10^3/M/min | 4.4 | – |
| C=CC(=O)NCCCC[C@H](NC(=O)OCc1ccccc1)C(=O)N[C@H](C(=O)N1CCN(C(=O)c2cccc3ccccc23)CC1)C(C)C | 0.29 | 56 10^3/M/min | 5.1 | – |
| C=CC(=O)NCCCC[C@H](NC(=O)Cc1ccccc1Br)C(=O)N1CCN(C(=O)[C@H](C)NC(=O)c2cccc3ccccc23)CC1 | 2.69 | 275 10^3/M/min | 9.8 | – |
| C=CC(=O)NCCCC[C@H](NC(=O)Cc1ccccc1Cl)C(=O)N1CCN(C(=O)[C@@H](Cc2ccccc2)NC(=O)c2cccc3ccccc23)CC1 | – | – | – | Ratio [4]: 127 10^3/M/min |
| C=CC(=O)NCCCC[C@H](NC(=O)Cc1ccccc1C)C(=O)N1CCN(C(=O)[C@@H](C)NC(=O)c2cccc3ccccc23)CC1 | 5.59 | 374 10^3/M/min | 14.9 | – |
| C=CC(=O)NCCCC[C@H](NC(=O)Cc1ccccc1Cl)C(=O)N1CCN(C(=O)[C@@H](C)NC(=O)c2cccc3ccccc23)CC1 | – | – | – | Ratio [4]: 170 10^3/M/min |
| C=CC(=O)NCCCC[C@H](NC(=O)OCc1ccccc1)C(=O)N1CCN(C(=O)[C@H](Cc2ccccc2)NC(=O)c2cccc3ccccc23)CC1 | 0.99 | 470 10^3/M/min | 2.1 | – |
| C=CC(=O)NCCCC[C@H](NC(=O)OCc1ccccc1)C(=O)N1CCN(C(=O)[C@@H](NC(=O)c2cccc3ccccc23)C(C)C)CC1 | 0.79 | 272 10^3/M/min | 2.9 | – |
| C=CC(=O)NCCCC[C@H](NC(=O)Cc1ccccc1F)C(=O)N1CCN(C(=O)[C@H](C)NC(=O)c2cccc3ccccc23)CC1 | 1.68 | 502 10^3/M/min | 3.3 | – |
| C=CC(=O)NCCCC[C@H](NC(=O)Cc1ccccc1C)C(=O)N1CCN(C(=O)[C@H](Cc2ccccc2)NC(=O)c2cccc3ccccc23)CC1 | 1.51 | 171 10^3/M/min | 8.8 | – |
| C=CC(=O)NCCCC[C@H](NC(=O)OCc1ccccc1)C(=O)N1CCN(C(=O)[C@H](NC(=O)c2cccc3ccccc23)C(C)C)CC1 | 0.75 | 595 10^3/M/min | 1.3 | – |
| C=CC(=O)NCCCC[C@H](NC(=O)Cc1ccccc1Br)C(=O)N1CCN(C(=O)[C@@H](Cc2ccccc2)NC(=O)c2cccc3ccccc23)CC1 | – | – | – | Ratio [4]: 132 10^3/M/min |
| C=CC(=O)NCCCC[C@H](NC(=O)OCc1ccccc1)C(=O)N1CCN(C(=O)[C@@H](Cc2ccccc2)NC(=O)c2cccc3ccccc23)CC1 | 0.8 | 760 10^3/M/min | 1 | inhibition [5]: Active; Papp B→A [6]: 5.46 ×10⁻⁶ cm/s; Activity [7]: inactive; efflux ratio [8]: 96.7; Papp A→B [9]: 0.06 ×10⁻⁶ cm/s; logP [10]: 2.73 |
| C=CC(=O)NCCCC[C@H](NC(=O)OCc1ccccc1)C(=O)N1CCN(C(=O)[C@@H](C)NC(=O)c2cccc3ccccc23)CC1 | 0.75 | 590 10^3/M/min | 1.3 | – |
| C=CC(=O)NCCCC[C@H](NC(=O)OCc1ccccc1)C(=O)N1CCN(C(=O)[C@@H](NC(=O)c2cccc3ccccc23)C(C)CC)CC1 (some centres undefined) | 2.4 | 300 10^3/M/min | 8.1 | – |
| C=CC(=O)NCCCC[C@H](NC(=O)OCc1ccccc1)C(=O)N1CCN(C(=O)[C@H](CC(C)C)NC(=O)c2cccc3ccccc23)CC1 | 3.1 | 240 10^3/M/min | 12.8 | – |
| C=CC(=O)NCCCC[C@H](NC(=O)OCc1ccccc1)C(=O)N1CCN(C(=O)CNC(=O)c2cccc3ccccc23)CC1 | 0.16 | 513 10^3/M/min | 0.3 | Papp B→A [6]: 8.43 ×10⁻⁶ cm/s; efflux ratio [8]: 15.5; Papp A→B [9]: 0.55 ×10⁻⁶ cm/s; logP [10]: 2.99 |
| C=CC(=O)NCCCC[C@H](NC(=O)OCc1ccccc1)C(=O)N[C@@H](C(=O)N1CCN(C(=O)c2cccc3ccccc23)CC1)C(C)C | 0.22 | 65 10^3/M/min | 3.4 | – |
| C=CC(=O)NCCCC[C@H](NC(=O)Cc1ccccc1C)C(=O)N1CCN(C(=O)[C@H](C)NC(=O)c2cccc3ccccc23)CC1 | 3.95 | 418 10^3/M/min | 9.5 | – |
| C=CC(=O)NCCCC[C@H](NC(=O)Cc1ccccc1Br)C(=O)N1CCN(C(=O)[C@H](Cc2ccccc2)NC(=O)c2cccc3ccccc23)CC1 | 0.24 | 182 10^3/M/min | 1.3 | – |
| C=CC(=O)NCCCC[C@H](NC(=O)OCc1ccccc1)C(=O)NCC(=O)N1CCN(C(=O)c2cccc3ccccc23)CC1 | 0.77 | 330 10^3/M/min | 2.3 | – |
| C=CC(=O)NCCCC[C@H](NC(=O)Cc1ccccc1Cl)C(=O)N1CCN(C(=O)[C@H](C)NC(=O)c2cccc3ccccc23)CC1 | 1.97 | 211 10^3/M/min | 9.3 | – |
| C=CC(=O)NCCCC[C@H](NC(=O)Cc1ccccc1Cl)C(=O)N1CCN(C(=O)[C@H](Cc2ccccc2)NC(=O)c2cccc3ccccc23)CC1 | 0.25 | 155 10^3/M/min | 1.6 | – |
| C=CC(=O)NCCCC[C@H](NC(=O)OCc1ccccc1)C(=O)N1CCN(C(=O)[C@H](C)NC(=O)c2cccc3ccccc23)CC1 | 1.4 | 610 10^3/M/min | 2.3 | – |
| C=CC(=O)NCCCC[C@H](NC(=O)Cc1ccccc1OC)C(=O)N1CCN(C(=O)[C@H](C)NC(=O)c2cccc3ccccc23)CC1 | 1.52 | 252 10^3/M/min | 6 | – |
| C=CC(=O)NCCCC[C@H](NC(=O)Cc1ccccc1C)C(=O)N1CCN(C(=O)[C@@H](Cc2ccccc2)NC(=O)c2cccc3ccccc23)CC1 | – | – | – | Ratio [4]: 238 10^3/M/min |
| C=CC(=O)NCCCC[C@H](NC(=O)Cc1ccc(F)cc1F)C(=O)N1CCN(C(=O)[C@H](C)NC(=O)c2cccc3ccccc23)CC1 | 1.16 | 225 10^3/M/min | 5.1 | – |
| C=CC(=O)NCCCC[C@H](NC(=O)Cc1ccccc1Br)C(=O)N1CCN(C(=O)[C@@H](C)NC(=O)c2cccc3ccccc23)CC1 | – | 209 10^3/M/min | – | – |
